From PubChem BioAssay
A selection: hits, their analogues and other compounds. The true share with any hit is near 5%.
Mdm2 MdmX PPI – inhibitors of human Mdm2/MdmX interaction; SaOS-2 split-luciferase Mdm2/MdmX complementation, luminescence; inhibition, % at 8 µM; 330,000 compounds, 3% hits; AID 485346;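 active means inhibition of at least 50% at 8 µM in the primary screen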
CSC inhib – cancer stem cell inhibition; cancer stem cell-like cells viability, luminescence; 300,000 compounds, 1.1% hits; inhibition, % at 7.5 µM; in the data active means inhibition above about 75%; tested in HMLE shEcad cells
UPR CHOP act – apoptotic UPR (CHOP) activation; activation, % at 10 µM; 330,000 compounds, 0.34% hits; CHO-CHOP luciferase reporter, luminescence; percent of tunicamycin response over DMSO baseline;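 active means at 10 µM dose, activation of 40% or more, normalized to positive control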;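 further: 100% = tunicamycin at 10 µg/mL and 0% = DMSO alone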
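System: CHO CHOP reporter cells. Amount: 500 cells per well. Buffer or medium: F12 medium, 10% FBS. Compound dosing: one dose, 10 µM in 0.5% DMSO. Incubation: 6 h compound exposure at 37 °C after overnight seeding. Technique: Steady-Glo luciferase luminescence. Benchmarks: tunicamycin and DMSO controls.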
Beta cell apopt – beta cell apoptosis inhibition; protection from apoptosis, % (test concentration not listed); AID 435005; INS-1E cytokine-induced death, ATP luminescence, 48 h; percent of positive-control rescue, neutral wells zero; 300,000 compounds, 0.8% hits;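 active means Every replicate reaches about 75%, or at least half do and their mean reaches it too, limit read from the data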;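 further: 0% = cytokine-treated negative control wells and 100% = positive control rescue; higher means more ATP so stronger rescue from cytokine killing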
T cruzi repl – T. cruzi replication inhibition | T. cruzi beta-gal in NIH3T3, luminescence, 90 h | inhibition, % (no concentration beside the values) | 300,000 compounds, 1.4% hits;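 active means mean inhibition across valid replicates above about 55%, limit read from the data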;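 further: signal also drops with host cell toxicity which is not excluded here; 0% = plate median of DMSO wells and 100% = zero luminescence signal; higher percent means less beta-gal luminescence so fewer parasites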
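Material: NIH/3T3 host cells with β-galactosidase reporter T. cruzi; Input: 5,000 host fibroblasts per well; Medium: DMEM, 2% fetal bovine serum; Compound: 50 nL DMSO compound solution per well; Schedule: 3 h host attachment, then at least 90 h co-culture; Detection: luminescent β-galactosidase signal after 60 min lysis.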
UPR XBP1 act – activators of adaptive arm of unfolded protein response (XBP1). AID 463104. activation, % at 20 µM. 330,000 compounds, 0.33% hits. CHO-XBP1 luciferase reporter, IRE1-XBP1 UPR activation, luminescence; percent of tunicamycin response, DMSO as zero;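 active means versus positive control, 20 µM dose yields 30% or more activation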;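 further: 100% = tunicamycin at 10 µg/mL and 0% = DMSO only wells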
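Material: CHO-XBP1 cells stably carrying IRE1-XBP1-driven luciferase reporter / Amount: 1000 cells per well / Compound: 20 µM, 1% DMSO / Times: 6 h treatment, 37 °C / Detection: luciferase luminescence / Measure: % activation of reporter signal versus tunicamycin and DMSO controls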
Mdm2 MdmX conf – confirmation of human Mdm2/MdmX interaction inhibitors; shares compounds with Mdm2 MdmX PPI; inhibition, % at 8 µM; 10,000 compounds, 55% hits; Mdm2-MdmX binding, luminescent assay; AID 489028; in the data active means inhibition above about 40%
Full FLuc ctr – counter-screen for Mdm2/MdmX inhibitors: full-length luciferase; shares compounds with Mdm2 MdmX PPI; SaOS-2 full-length luciferase counterscreen, luminescence; inhibition, % at 8 µM; 6,200 compounds, 77% hits; AID 504607;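 active means mean inhibition at 8 µM reaching about 37%, which flags the compound as non-specific, limit read from the data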;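 further: p53-null SaOS-2 cells with luciferase driven by a doxycycline-inducible promoter; compound on cells about two nights before reading with doxycycline added after day one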
Active calls of the source: *.

O=C(CCC(=O)OCC(F)(F)C(F)F)Nc1ccccc1F was read as Mdm2 MdmX PPI -13.5, CSC inhib -5.6, UPR CHOP act 0.3, Beta cell apopt -3.6, T cruzi repl 4.7 and UPR XBP1 act -1.6.
COc1ccc(-n2nnc3c(=O)n(CC(=O)Nc4ccc5c(c4)OCCO5)cnc32)cc1OC was read as Mdm2 MdmX PPI 79.9*, CSC inhib -27.1, UPR CHOP act 8.0, Beta cell apopt 10.2, T cruzi repl -13.8, UPR XBP1 act 9.5 and Mdm2 MdmX conf 14.7.
CCOC(=O)c1c(CSc2nc(C)cc(C)c2C#N)n(C)c2cc(Br)c(OC(C)=O)cc12 was read as Mdm2 MdmX PPI 71.8*, CSC inhib 5.9, UPR CHOP act 0.8, Beta cell apopt 111.1*, T cruzi repl -0.5, UPR XBP1 act 4.0 and Mdm2 MdmX conf 22.6.
Screening Cc1cccn2c(=O)nc(SCC(=O)N3N=C(c4cccs4)CC3c3ccc(F)cc3)nc12 (stereo not drawn) returned Mdm2 MdmX PPI 50.6*, UPR CHOP act 12.6, T cruzi repl 66.7*, UPR XBP1 act -2.9, Mdm2 MdmX conf 50.6* and Full FLuc ctr 70.5*.
O=C(Sc1cccc2cccnc12)c1ccc(F)cc1 was read as Mdm2 MdmX PPI 92.6*, UPR CHOP act 68.8*, UPR XBP1 act -3.3, Mdm2 MdmX conf 95.0* and Full FLuc ctr 14.7.
For Cc1cc(C)nc(Oc2ccc(Br)cc2)n1 the results were Mdm2 MdmX PPI 4.2, CSC inhib -7.1, UPR CHOP act 2.6, Beta cell apopt -7.2, T cruzi repl -7.7 and UPR XBP1 act 0.2.
CCOc1ccc(OCCC(=O)OCC(=O)Nc2cc(OCC)c(N3CCOCC3)cc2OCC)cc1 was read as Mdm2 MdmX PPI 50.2*, UPR CHOP act 9.1, Beta cell apopt -37.5, T cruzi repl 7.4, UPR XBP1 act 2.5, Mdm2 MdmX conf 43.6* and Full FLuc ctr 53.7*.
`O=C(Nc1ncnc2c1C(c1ccccc1)c1c(ccc3ccccc13)O2)c1ccccc1` (stereo not drawn) gave Mdm2 MdmX PPI 64.9*, UPR CHOP act 2.7, Beta cell apopt 81.7*, UPR XBP1 act 4.6, Mdm2 MdmX conf 52.0* and Full FLuc ctr 45.4*.
C=CCn1c(=NC(=O)c2sc3ccccc3c2Cl)sc2cc(S(N)(=O)=O)ccc21 was read as Mdm2 MdmX PPI 68.2*, CSC inhib 7.5, UPR CHOP act 4.9, Beta cell apopt 5.9, T cruzi repl 34.7, UPR XBP1 act 26.5 and Mdm2 MdmX conf 35.0.
`CC(=O)/C(C#N)=C1\NC(=O)C(Cc2cc(Cl)ccc2Cl)S1` (stereo not drawn) gave Mdm2 MdmX PPI 95.8*, CSC inhib 71.6, UPR CHOP act 1.6, Beta cell apopt 14.2, T cruzi repl 5.9, UPR XBP1 act -3.9, Mdm2 MdmX conf 82.8* and Full FLuc ctr 31.2.
For O=C(Nc1ccc(Cl)c(S(=O)(=O)N2CCCCC2)c1)c1cccnc1 the results were Mdm2 MdmX PPI 10.3, UPR CHOP act -2.1, Beta cell apopt -2.2 and UPR XBP1 act -3.8.
`O=C(NCCc1csc(-c2ccc(C(F)(F)F)cc2)n1)c1cccs1` gave Mdm2 MdmX PPI 14.3, CSC inhib 30.3, UPR CHOP act -0.3, Beta cell apopt 0.8, T cruzi repl -2.7 and UPR XBP1 act -0.7.
Screening O=C1c2ccccc2C(=O)c2[nH]c(=O)[nH]c21 returned Mdm2 MdmX PPI 69.0*, UPR CHOP act 3.0, T cruzi repl 14.6, UPR XBP1 act -4.5, Mdm2 MdmX conf 43.9* and Full FLuc ctr 47.6*.
